ChEMBL document CHEMBL1138767, “Macrocyclic inhibitors for peptide deformylase: a structure-activity relationship study of the ring size” (J Med Chem, 2004)
≈ marks a conversion by molar mass, not a printed value. Blank lines part the entries; values can stand above or below the compound they belong to.

How the values were obtained:
Escherichia coli = test: The compound was tested in vitro for antibacterial activity against Escherichia coli; assay type: functional
Method in brief: (§1)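 Broth microdilution per NCCLS M7-A5 in cation-adjusted Mueller–Hinton broth; 5% lysed horse blood added for streptococci, Haemophilus Test Medium for Haemophilus. Inoculum ~5 × 10^5 CFU/mL from 16–20 h plate cultures. Twofold dilutions, final 0.03–32 µg/mL. Incubated 16–20 h at 35–37 °C (Haemophilus and Streptococcus: 24 h, 5% CO2). MIC is the lowest concentration with no visible growth, read visually.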

Peptide deformylase [1] = target: T1, Peptide deformylase (Escherichia coli, UniProt Q9JN24); test: Inhibitory effect against Escherichia coli peptide deformylase (PDF) by DPPI assay
T1 sequence (Q9JN24 whole entry): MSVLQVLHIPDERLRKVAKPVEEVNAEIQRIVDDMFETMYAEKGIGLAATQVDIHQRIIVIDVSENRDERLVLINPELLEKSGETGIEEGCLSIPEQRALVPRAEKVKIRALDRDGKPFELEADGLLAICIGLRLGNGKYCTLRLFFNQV
Method in brief: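 E. coli PDF (Co(II) cofactor) assayed continuously at room temperature in 50 mM Hepes, 10 mM NaCl, 5 mM DTT, pH 7.0. Read at 360 nm, initial rates from <30 s, no-PDF background subtracted. K_I from Michaelis–Menten fit.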

[2] = target: T2, Interstitial collagenase (Homo sapiens) (UniProt P03956); test: Inhibition of MMP-1 (matrix metalloprotease) at 10 uM
T2 sequence (whole entry): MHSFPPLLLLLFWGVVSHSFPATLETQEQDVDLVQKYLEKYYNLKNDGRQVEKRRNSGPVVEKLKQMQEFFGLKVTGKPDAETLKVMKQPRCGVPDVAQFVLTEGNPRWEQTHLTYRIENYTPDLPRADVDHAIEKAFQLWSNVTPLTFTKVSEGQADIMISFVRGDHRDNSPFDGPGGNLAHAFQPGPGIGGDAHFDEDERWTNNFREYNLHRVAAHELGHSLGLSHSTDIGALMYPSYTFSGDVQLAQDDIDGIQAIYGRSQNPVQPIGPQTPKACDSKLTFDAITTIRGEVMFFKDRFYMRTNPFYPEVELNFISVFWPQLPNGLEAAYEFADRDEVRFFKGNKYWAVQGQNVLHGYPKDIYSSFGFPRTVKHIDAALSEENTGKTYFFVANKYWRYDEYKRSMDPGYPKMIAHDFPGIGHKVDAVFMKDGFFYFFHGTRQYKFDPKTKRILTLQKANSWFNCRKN
Method in brief: (§2)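 Human MMP-1, -2, -3 or -9 (0.10 µg, added last to start the reaction) in 100 mM Tris, 100 mM NaCl, 10 mM CaCl2, 0.04% Brij-35. Contained 15 µM fluorogenic peptide substrate (Mca-P-K-G-Dpa-A-R-NH2 for MMP-1/-2) and inhibitor at 0, 1 or 10 µM. Remaining activity monitored continuously by fluorescence, excitation 320 nm, emission 405 nm.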

[3] = target: Stromelysin-1 (Homo sapiens) (UniProt P08254); test: Inhibition of MMP-3 (matrix metalloprotease) at 10 uM; method in brief: as §2
Sequence of Stromelysin-1 (Homo sapiens) (P08254 100-477 limits assumed): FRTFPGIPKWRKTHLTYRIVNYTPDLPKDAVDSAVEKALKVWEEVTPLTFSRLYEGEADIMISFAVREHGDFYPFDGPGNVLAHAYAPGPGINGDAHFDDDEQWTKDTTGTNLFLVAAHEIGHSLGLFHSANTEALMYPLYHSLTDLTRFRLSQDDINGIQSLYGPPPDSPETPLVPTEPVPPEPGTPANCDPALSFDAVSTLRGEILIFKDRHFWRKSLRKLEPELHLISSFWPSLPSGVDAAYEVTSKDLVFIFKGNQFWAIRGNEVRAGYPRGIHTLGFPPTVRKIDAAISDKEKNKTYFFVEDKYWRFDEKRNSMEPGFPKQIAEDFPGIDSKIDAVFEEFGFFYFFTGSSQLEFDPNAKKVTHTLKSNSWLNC

[4] = target: Matrix metalloproteinase-9 (Homo sapiens) (UniProt P14780); test: Inhibition of MMP-9 (matrix metalloprotease) at 10 uM; method in brief: as §2
Sequence of Matrix metalloproteinase-9 (Homo sapiens) (P14780 whole entry): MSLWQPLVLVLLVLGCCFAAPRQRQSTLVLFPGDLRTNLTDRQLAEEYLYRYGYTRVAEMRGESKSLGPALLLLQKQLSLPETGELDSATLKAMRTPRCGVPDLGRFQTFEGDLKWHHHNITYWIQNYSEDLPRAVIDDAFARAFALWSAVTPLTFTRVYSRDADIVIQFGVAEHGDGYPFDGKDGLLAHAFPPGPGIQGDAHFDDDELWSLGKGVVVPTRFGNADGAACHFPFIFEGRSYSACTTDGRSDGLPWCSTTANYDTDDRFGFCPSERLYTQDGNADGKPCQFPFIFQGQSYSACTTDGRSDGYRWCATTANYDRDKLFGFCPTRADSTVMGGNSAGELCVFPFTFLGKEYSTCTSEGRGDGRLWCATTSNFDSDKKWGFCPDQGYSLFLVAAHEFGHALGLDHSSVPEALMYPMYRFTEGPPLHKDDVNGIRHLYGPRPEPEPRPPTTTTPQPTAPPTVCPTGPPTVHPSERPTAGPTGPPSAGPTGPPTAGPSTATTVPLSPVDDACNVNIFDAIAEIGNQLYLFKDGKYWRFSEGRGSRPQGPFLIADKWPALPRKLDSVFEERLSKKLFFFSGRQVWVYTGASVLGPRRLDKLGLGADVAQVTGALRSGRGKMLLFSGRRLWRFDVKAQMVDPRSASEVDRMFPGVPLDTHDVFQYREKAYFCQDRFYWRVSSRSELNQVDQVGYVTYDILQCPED

[5] = target: T2, Interstitial collagenase (Homo sapiens); test: Inhibition of MMP-1 (matrix metalloprotease) at 1 uM; method in brief: as §2
[6] = target: 72 kDa type IV collagenase (Homo sapiens) (UniProt P08253); test: Inhibition of MMP-2 (matrix metalloprotease) at 10 uM; method in brief: as §2
Sequence of 72 kDa type IV collagenase (Homo sapiens) (P08253 110-660 limits assumed): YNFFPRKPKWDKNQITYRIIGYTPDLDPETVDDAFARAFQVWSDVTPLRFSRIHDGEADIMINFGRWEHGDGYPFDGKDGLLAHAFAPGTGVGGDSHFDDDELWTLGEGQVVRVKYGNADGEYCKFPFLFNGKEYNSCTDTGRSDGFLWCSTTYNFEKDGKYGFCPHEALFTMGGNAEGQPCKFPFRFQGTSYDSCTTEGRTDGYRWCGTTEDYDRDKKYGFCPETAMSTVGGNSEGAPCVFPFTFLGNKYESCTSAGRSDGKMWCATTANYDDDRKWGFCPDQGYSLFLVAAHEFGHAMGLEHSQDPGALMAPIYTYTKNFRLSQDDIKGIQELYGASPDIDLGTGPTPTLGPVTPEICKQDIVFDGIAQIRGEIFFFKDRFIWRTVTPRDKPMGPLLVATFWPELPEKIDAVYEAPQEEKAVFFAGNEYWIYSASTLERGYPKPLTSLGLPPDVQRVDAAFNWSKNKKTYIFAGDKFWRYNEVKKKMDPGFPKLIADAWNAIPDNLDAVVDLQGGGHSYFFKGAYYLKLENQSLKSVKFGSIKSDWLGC

[7] = target: Stromelysin-1 (Homo sapiens) (UniProt P08254); test: Inhibition of MMP-3 (matrix metalloprotease) at 1 uM; method in brief: as §2
[8] = target: Matrix metalloproteinase-9 (Homo sapiens) (UniProt P14780); test: Inhibition of MMP-9 (matrix metalloprotease) at 1 uM; method in brief: as §2
[9] = target: 72 kDa type IV collagenase (Homo sapiens) (UniProt P08253); test: Inhibition of MMP-2 (matrix metalloprotease) at 1 uM; method in brief: as §2
Peptide deformylase [10] = target: T1, Peptide deformylase; test: Inhibitory effect against Escherichia coli peptide deformylase (PDF) by AAP assay
Method in brief: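 E. coli PDF (Co(II) cofactor) 8 nM preincubated with 0–300 nM inhibitor 2 h on ice in 50 mM Hepes pH 7.0, 150 mM NaCl, 100 μM BSA. Reaction started at room temperature with 80 μM f-ML-pNA for 10 min, heat-quenched at 95 °C, then coupled with AAP. A405 measured, no-PDF background subtracted, conversion <20%. K_I* from Michaelis–Menten fit.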

[11] = target: T3, Peptide deformylase (Escherichia coli) (UniProt Q9JN24); test: Inhibition constant against Escherichia coli Peptide deformylase (PDF)
T3 sequence (whole entry): T1 sequence (Q9JN24 whole entry)

[12] = target: T3, Peptide deformylase (Escherichia coli); test: The inhibition constant was measured against Escherichia coli PDF (Peptide deformylase) by diluting a preformed EI* complex into a assay buffer containing f-Met-Lys-AMC and DPPI
Method in brief: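 E. coli PDF (Co(II) form) at 40–160 nM and inhibitor at 80–200 nM, preincubated 2 h on ice in 50 mM Hepes pH 7.0, 10 mM NaCl, 5 mM DTT with 100 µM BSA. Then diluted 10-fold into the same buffer with 270 µM f-Met-Lys-AMC and 0.1 U DPPI. Recovery of activity followed continuously at 360 nm; k6 taken from progress curves.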

Bacillus subtilis = test: The compound was tested in vitro for antibacterial activity against Bacillus subtilis
Enterococcus faecalis = test: The compound was tested in vitro for antibacterial activity against Enterococcus faecalis(ATCC 29212); assay type: functional; method in brief: as §1
Moraxella catarrhalis = test: The compound was tested in vitro for antibacterial activity against Moraxella catarrhalis (ATCC 37054); assay type: functional; method in brief: as §1
Staphylococcus aureus = test: The compound was tested in vitro for antibacterial activity against Staphylococcus aureus (ATCC 29213); assay type: functional; method in brief: as §1
Haemophilus influenzae = test: The compound was tested in vitro for antibacterial activity against Haemophilus influenzae (ATCC 31517); assay type: functional; method in brief: as §1
Streptococcus pneumoniae [13] = test: The compound was tested in vitro for antibacterial activity against Streptococcus pneumoniae (ATCC 6301); assay type: functional; method in brief: as §1
Streptococcus pneumoniae [14] = test: The compound was tested in vitro for antibacterial activity against Streptococcus pneumoniae (ATCC 6303); assay type: functional; method in brief: as §1
Streptococcus pneumoniae [15] = test: The compound was tested in vitro for antibacterial activity against Streptococcus pneumoniae (ATCC 49619); assay type: functional; method in brief: as §1

Compound: CC(C)(C)[C@@H]1NC(=O)[C@@H](CN(O)C=O)CCCCCCCCNC1=O
MIC90 (Escherichia coli): > 24 µg/mL
Ki (Peptide deformylase [1]): 0.063 µM
inhibition [2]: 1%
inhibition [3]: 20%
inhibition [4]: 11%
inhibition [5]: 0%
inhibition [6]: 15%
inhibition [7]: 3%
inhibition [8]: 8%
inhibition [9]: 10%
Ki (Peptide deformylase [10]; read-out: Ki): 0.0137 µM
K5 [11]: 0.02 min⁻¹
K6 [12]: 0.0061 min⁻¹
MIC90 (Bacillus subtilis): 1.4 µg/mL (≈ 3.94 µM)

Compound: NCCCC[C@@H]1NC(=O)[C@@H](CN(O)C=O)CCCCCCCCCCCCCCNC1=O
MIC90 (Escherichia coli): > 32 µg/mL
MIC90 (Enterococcus faecalis): 32 µg/mL (≈ 70.4 µM)
MIC90 (Moraxella catarrhalis): 1 µg/mL (≈ 2.2 µM)
MIC90 (Staphylococcus aureus): 32 µg/mL (≈ 70.4 µM)
MIC90 (Haemophilus influenzae): 32 µg/mL (≈ 70.4 µM)
MIC90 (Streptococcus pneumoniae [13]): > 32 µg/mL
MIC90 (Streptococcus pneumoniae [14]): > 32 µg/mL
MIC90 (Streptococcus pneumoniae [15]): > 32 µg/mL
inhibition [2]: 7%
inhibition [3]: 6%
inhibition [4]: 5%
inhibition [5]: 1%
inhibition [6]: 15%
inhibition [7]: 0%
inhibition [8]: 4%
inhibition [9]: 6%
Ki (Peptide deformylase [10]; read-out: Ki): 0.036 µM
K5 [11]: 0.11 min⁻¹
K6 [12]: 0.018 min⁻¹
MIC90 (Bacillus subtilis): > 32 µg/mL

Compound: CC(C)(C)[C@@H]1NC(=O)[C@@H](CN(O)C=O)CCCCCCCCCCNC1=O
MIC90 (Escherichia coli): > 12 µg/mL
Ki (Peptide deformylase [1]): 0.096 µM
Ki (Peptide deformylase [10]; read-out: Ki): 0.00023 µM
K5 [11]: 1.6 min⁻¹
K6 [12]: 0.0037 min⁻¹
MIC90 (Bacillus subtilis): 0.2 µg/mL (≈ 0.521 µM)

Compound: CC(C)(C)[C@@H]1NC(=O)[C@@H](CN(O)C=O)CCCCCCCCCNC1=O
MIC90 (Enterococcus faecalis): > 32 µg/mL
MIC90 (Moraxella catarrhalis): 0.62 µg/mL (≈ 1.68 µM)
MIC90 (Staphylococcus aureus): 16 µg/mL (≈ 43.3 µM)
MIC90 (Haemophilus influenzae): 0.5 µg/mL (≈ 1.35 µM)
MIC90 (Streptococcus pneumoniae [13]): 4 µg/mL (≈ 10.8 µM)
MIC90 (Streptococcus pneumoniae [14]): 2 µg/mL (≈ 5.41 µM)
MIC90 (Streptococcus pneumoniae [15]): 4 µg/mL (≈ 10.8 µM)
Ki (Peptide deformylase [1]): 0.109 µM
inhibition [2]: 14%
inhibition [3]: 9%
inhibition [4]: 9%
inhibition [5]: 7%
inhibition [6]: 8%
inhibition [7]: 3%
inhibition [8]: 5%
inhibition [9]: 4%
Ki (Peptide deformylase [10]; read-out: Ki): 0.00033 µM
K5 [11]: 1.2 min⁻¹
K6 [12]: 0.0038 min⁻¹
MIC90 (Bacillus subtilis): 0.7 µg/mL (≈ 1.89 µM)

inhibition [2]: 100%
inhibition [3]: 99%
inhibition [4]: 94%
inhibition [5]: 50%
inhibition [6]: 98%
inhibition [7]: 81%
inhibition [8]: 61%
inhibition [9]: 73%
Ki (Peptide deformylase [10]): No Slow-Binding Behaviour
K5 [11]: No Slow-Binding Behaviour
K6 [12]: No Slow-Binding Behaviour
Compound: CCCCCCNC(=O)[C@H](CCCCN)NC(=O)[C@H](CCCCC)CN(O)C=O

Compound: CCCC[C@H](CN(O)C=O)C(=O)N[C@@H](CCCCN)C(=O)Nc1ccccc1
Ki (Peptide deformylase [1]): 0.023 µM
inhibition [2]: 97%
inhibition [3]: 73%
inhibition [4]: 89%
inhibition [5]: 50%
inhibition [6]: 55%
inhibition [7]: 68%
inhibition [8]: 54%
inhibition [9]: 34%
Ki (Peptide deformylase [10]): No Slow-Binding Behaviour
K5 [11]: No Slow-Binding Behaviour
K6 [12]: No Slow-Binding Behaviour

Compound: CC(C)(C)[C@@H]1NC(=O)[C@@H](CN(O)C=O)CCCCCCCCCCCNC1=O
MIC90 (Escherichia coli): > 24 µg/mL
Ki (Peptide deformylase [1]): 0.077 µM
Ki (Peptide deformylase [10]; read-out: Ki): 0.00022 µM
K5 [11]: 0.5 min⁻¹
K6 [12]: 0.0015 min⁻¹
MIC90 (Bacillus subtilis): 0.08 µg/mL (≈ 0.201 µM)

Compound: CC(C)(C)[C@@H]1NC(=O)[C@@H](CN(O)C=O)CCCCCCCCCCCCCCNC1=O
MIC90 (Escherichia coli): > 24 µg/mL
MIC90 (Enterococcus faecalis): > 32 µg/mL
MIC90 (Moraxella catarrhalis): < 0.03 µg/mL
MIC90 (Staphylococcus aureus): > 32 µg/mL
MIC90 (Haemophilus influenzae): > 32 µg/mL
MIC90 (Streptococcus pneumoniae [13]): 8 µg/mL (≈ 18.2 µM)
MIC90 (Streptococcus pneumoniae [14]): 4 µg/mL (≈ 9.1 µM)
MIC90 (Streptococcus pneumoniae [15]): 8 µg/mL (≈ 18.2 µM)
inhibition [2]: 8%
inhibition [3]: 4%
inhibition [4]: 6%
inhibition [5]: 7%
inhibition [6]: 0%
inhibition [7]: 3%
inhibition [8]: 4%
inhibition [9]: 0%
Ki (Peptide deformylase [10]; read-out: Ki): 0.025 µM
K5 [11]: 1 min⁻¹
K6 [12]: 0.01 min⁻¹
MIC90 (Bacillus subtilis): ~16 µg/mL (≈ 36.4 µM)

Compound: NCCCC[C@@H]1NC(=O)[C@@H](CN(O)C=O)CCCCCCCCCNC1=O
MIC90 (Escherichia coli): 4 µg/mL (≈ 10.4 µM)
Ki (Peptide deformylase [1]): 0.092 µM
Ki (Peptide deformylase [10]; read-out: Ki): 0.003 µM
K5 [11]: 0.12 min⁻¹
K6 [12]: 0.0042 min⁻¹
MIC90 (Bacillus subtilis): ~8 µg/mL (≈ 20.8 µM)

Compound: CCCC[C@H](CN(O)C=O)C(=O)N[C@H](C(=O)N(C)C)C(C)(C)C
Ki (Peptide deformylase [1]): 0.011 µM
Ki (Peptide deformylase [10]): No Slow-Binding Behaviour
K5 [11]: No Slow-Binding Behaviour
K6 [12]: No Slow-Binding Behaviour

Compound: CC(=O)NCCCC[C@@H]1NC(=O)[C@@H](CN(O)C=O)CCCCCCCCCNC1=O
Ki (Peptide deformylase [1]): 0.71 µM
inhibition [2]: 13%
inhibition [3]: 8%
inhibition [4]: 8%
inhibition [5]: 3%
inhibition [6]: 20%
inhibition [7]: 0%
inhibition [8]: 8%
inhibition [9]: 17%
Ki (Peptide deformylase [10]; read-out: Ki): 0.012 µM
K5 [11]: 0.28 min⁻¹
K6 [12]: 0.0048 min⁻¹
